The source made the active and inactive calls. The rule behind the calls is not given here.
Organism: Mus musculus
Assay: Analgesic activity of compound assayed by the mouse hotplate method was determined
Assay type: functional
Summary of the method: (§1)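 Mouse hot-plate test. Compounds were given subcutaneously as water-soluble HCl salts. The ED50 is expressed in mmol/kg, and potency is given as log(1/C), where C is the ED50 in mmol/kg.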
With Cc1[nH]c(C)c(C(=O)OC2CCN(C)CC2)c1C the Log 1/C was 1.87.

Organism: Mus musculus
Assay: Relative Analgesic activity of compound to the N-substituted normeperidine assayed by the mouse hotplate method
Assay type: functional
Work on CCOC(=O)C1(c2ccccc2)CCN(CC)CC1 yielded a Relative activity of 0.5. With CCOC(=O)C1(c2ccccc2)CCN(CCc2ccccc2)CC1 [PHENERIDINE] the Relative activity was 2.6. In the case of CCOC(=O)C1(c2ccccc2)CCN(Cc2ccccc2)CC1, the Relative activity is reported as under 0.5. Work on Oc1ccc2c3c1O[C@H]1[C@@H](O)C=CC4(CC2)CN(C/C=C/c2ccccc2)CCC314 (some centres undefined) yielded a Relative activity of under 0.1. Compound CCOC(=O)C1(c2ccccc2)CCN(CCCCc2ccccc2)CC1 has a Relative activity of 2.8. In the case of CCOC(=O)C1(c2ccccc2)CCN(C/C=C/c2ccccc2)CC1, the Relative activity is reported as 40. With Oc1ccc2c3c1O[C@H]1[C@@H](O)C=CC4(CC2)CN(CCCCc2ccccc2)CCC314 (some centres undefined) the Relative activity was 0.3.

Organism: Mus musculus
Assay: Relative Analgesic activity of compound to the N-methyl homologue assayed by the mouse hotplate method
Assay type: functional
Cc1[nH]c(C)c(C(=O)OC2CCN(Cc3ccccc3)CC2)c1C gave a Relative activity of 0.8. In the case of Cc1[nH]c(C)c(C(=O)OC2CCN(C)CC2)c1C, the Relative activity is reported as 1. CCOC(=O)C1(c2ccccc2)CCN(C)CC1 [MEPERIDINE] was tested, and the Relative activity was 1. Work on CCN1CCC(OC(=O)c2c(C)[nH]c(C)c2C)CC1 yielded a Relative activity of 0.5. In the case of Oc1ccc2c3c1O[C@H]1[C@@H](O)C=CC4(CC2)CN(CCc2ccccc2)CCC314 (some centres undefined), the Relative activity is reported as 6. Compound Cc1[nH]c(C)c(C(=O)OC2CCN(CCc3ccccc3)CC2)c1C has a Relative activity of 0.3. Work on CN1CCC23c4c5ccc(O)c4O[C@H]2[C@@H](O)C=CC3(CC5)C1 (some centres undefined) yielded a Relative activity of 1. Oc1ccc2c3c1O[C@H]1[C@@H](O)C=CC4(CC2)CN(Cc2ccccc2)CCC314 (some centres undefined) showed a Relative activity of under 0.1. In the case of CCN1CCC23c4c5ccc(O)c4O[C@H]2[C@@H](O)C=CC3(CC5)C1 (some centres undefined), the Relative activity is reported as under 0.1.

Organism: Mus musculus
Assay: Analgesic activity assayed with the mouse hotplate method
Assay type: functional
Summary of the method: as §1
COc1ccc(C(=O)OC2CCN(C)CC2)cc1 was tested, and the “Log 1/C” value was 1.43. In the case of CN1CCC(OC(=O)c2ccc([N+](=O)[O-])cc2)CC1, the “Log 1/C” value is reported as 1.14. CN1CCC(OC(=O)c2cccc(C#N)c2)CC1 was tested, and the “Log 1/C” value was 1.39. With CN1CCC(OC(=O)c2ccccc2[N+](=O)[O-])CC1 the “Log 1/C” value was 1.48. In the case of CN1CCC(OC(=O)c2ccc(C#N)cc2)CC1, the “Log 1/C” value is reported as 1.65. With COc1cc(C(=O)OC2CCN(C)CC2)cc(OC)c1OC the “Log 1/C” value was 1.35. For COc1cccc(C(=O)OC2CCN(C)CC2)c1OC, the “Log 1/C” value was 1.55. COc1cc(C(=O)OC2CCN(C)CC2)ccc1C was tested, and the “Log 1/C” value was 1.4. For COc1cccc(C(=O)OC2CCN(C)CC2)c1, the “Log 1/C” value was 1.67. With COc1ccc(C(=O)OC2CCN(C)CC2)cc1OC the “Log 1/C” value was 1.91. CN1CCC(OC(=O)c2ccccc2Cl)CC1 was tested, and the “Log 1/C” value was 1.25. In the case of CN1CCC(OC(=O)c2ccc3c(c2)OCO3)CC1, the “Log 1/C” value is reported as 1.61. In the case of COc1ccccc1C(=O)OC1CCN(C)CC1, the “Log 1/C” value is reported as 1.43. For Cc1cccc(C)c1C(=O)OC1CCN(C)CC1, the “Log 1/C” value was 1.27. In the case of CN1CCC(OC(=O)c2ccc(F)cc2)CC1, the “Log 1/C” value is reported as 1.38. For Cc1cc(C)cc(C(=O)OC2CCN(C)CC2)c1, the “Log 1/C” value was 1.07. CN1CCC(OC(=O)c2ccc(Cl)cc2)CC1 was tested, and the “Log 1/C” value was 1.11. CN1CCC(OC(=O)c2ccccc2F)CC1 was tested, and the “Log 1/C” value was 1.41. For CN1CCC(OC(=O)c2ccc(Cl)c(Cl)c2)CC1, the “Log 1/C” value was 1.08. CN1CCC(OC(=O)c2ccc(C(C)(C)C)cc2)CC1 was tested, and the “Log 1/C” value was 1.13. CN1CCC(OC(=O)c2ccccc2Cc2ccccc2)CC1 was tested, and the “Log 1/C” value was 1.28. For COc1cc(OC)c(C(=O)OC2CCN(C)CC2)c(OC)c1, the “Log 1/C” value was 1.47. In the case of Cc1ccc(C(=O)OC2CCN(C)CC2)cc1F, the “Log 1/C” value is reported as 1.32. In the case of COc1cccc(OC)c1C(=O)OC1CCN(C)CC1, the “Log 1/C” value is reported as 0.63. In the case of Cc1ccc(C(=O)OC2CCN(C)CC2)cc1, the “Log 1/C” value is reported as 1.17. CN1CCC(OC(=O)c2ccc(-c3ccccc3)cc2)CC1 was tested, and the “Log 1/C” value was 0.85. CN1CCC(OC(=O)c2ccccc2)CC1 was tested, and the “Log 1/C” value was 1.43. In the case of Cc1cc(C)c(C(=O)OC2CCN(C)CC2)cc1C, the “Log 1/C” value is reported as 1.17. With COc1cc(OC)cc(C(=O)OC2CCN(C)CC2)c1 the “Log 1/C” value was 1.53. In the case of CCOc1ccc(C(=O)OC2CCN(C)CC2)cc1, the “Log 1/C” value is reported as 1.72. For Cc1cc(C)c(C(=O)OC2CCN(C)CC2)c(C)c1, the “Log 1/C” value was 1.55. In the case of CCCCOc1ccc(C(=O)OC2CCN(C)CC2)cc1, the “Log 1/C” value is reported as 1.58. For CN1CCC(OC(=O)c2ccccc2Br)CC1, the “Log 1/C” value was 1.21. In the case of Cc1ccc(C)c(C(=O)OC2CCN(C)CC2)c1, the “Log 1/C” value is reported as 1.36. With CN1CCC(OC(=O)c2cccc(F)c2)CC1 the “Log 1/C” value was 1.26. With CN1CCC(OC(=O)c2ccccc2C(F)(F)F)CC1 the “Log 1/C” value was 1.49. CN1CCC(OC(=O)c2cccc(O)c2)CC1 was tested, and the “Log 1/C” value was 1.21. For Cc1ccccc1C(=O)OC1CCN(C)CC1, the “Log 1/C” value was 1.48.

Organism: Mus musculus
Assay: Analgesic activity of compound assayed by the mouse hotplate method was determined as log(1/C); Activity observed in 4-5 out of 10 mice tested
Assay type: functional
Summary of the method: as §1
CCc1ccccc1C(=O)OC1CCN(C)CC1 was tested, and the “Log 1/C” value was 1.15. CN1CCC(OC(=O)c2ccccc2Oc2ccccc2)CC1 was tested, and the “Log 1/C” value was 1.24. With CN1CCC(OC(=O)c2ccccc2CCc2ccccc2)CC1 the “Log 1/C” value was 0.86. In the case of CN1CCC(OC(=O)c2ccccc2-c2ccccc2)CC1, the “Log 1/C” value is reported as 1.52. In the case of CCOc1ccccc1C(=O)OC1CCN(C)CC1, the “Log 1/C” value is reported as 1.18. For Cc1ccc(C(=O)OC2CCN(C)CC2)cc1C, the “Log 1/C” value was 1.15.

Organism: Mus musculus
Assay: Analgesic activity of compound assayed by the mouse hotplate method was determined as ED50.
Assay type: functional
Summary of the method: as §1
Cc1[nH]c(C)c(C(=O)OC2CCN(Cc3ccccc3)CC2)c1C gave an ED50 of 6.3 mg/kg. For Cc1[nH]c(C)c(C(=O)OC2CCN(C)CC2)c1C, the ED50 was 4.9 mg/kg. Work on CCN1CCC(OC(=O)c2c(C)[nH]c(C)c2C)CC1 yielded an ED50 of 10.4 mg/kg. Compound Cc1[nH]c(C)c(C(=O)OC2CCN(CCc3ccccc3)CC2)c1C has an ED50 of 20 mg/kg.

Organism: Mus musculus
Assay: Analgesic activity of compound assayed by the mouse hotplate method was determined as log(1/C); Inactive
Assay type: functional, organism-based
With CN1CCC(OC(=O)c2ccc(I)cc2)CC1 the “Log 1/C” value was “inactive”. In the case of CN1CCC(OC(=O)c2ccccc2C#N)CC1, the “Log 1/C” value is reported as “inactive”. For CN1CCC(OC(=O)c2cc(I)cc(I)c2I)CC1, the “Log 1/C” value was “inactive”. With Cc1cccc(C(=O)OC2CCN(C)CC2)c1 the “Log 1/C” value was “inactive”.

From ChEMBL document CHEMBL1122005, “Quantitative structure-activity relationships of aromatic esters of 1-methyl-4-piperidinol as analgesics” (1982)
